The record followed here is ChEMBL document CHEMBL4622996, “Discovery of Vixotrigine: A Novel Use-Dependent Sodium Channel Blocker for the Treatment of Trigeminal Neuralgia” (ACS Med Chem Lett, 2020).

Data set [1] in a line: Ratio of drug level in brain to blood in rat. The format is ADME, tissue-based. The note with it: read-out: Kbb.
Data set [2] addresses Cytochrome P450 2D6 (Homo sapiens, UniProt P10635). The data set can be described thus: Inhibition of CYP2D6 (unknown origin). It is filed as ADME.
Data set [3] has as its target T1, Cytochrome P450 2B6 (Homo sapiens, UniProt P20813).
T1 sequence (P20813 whole entry): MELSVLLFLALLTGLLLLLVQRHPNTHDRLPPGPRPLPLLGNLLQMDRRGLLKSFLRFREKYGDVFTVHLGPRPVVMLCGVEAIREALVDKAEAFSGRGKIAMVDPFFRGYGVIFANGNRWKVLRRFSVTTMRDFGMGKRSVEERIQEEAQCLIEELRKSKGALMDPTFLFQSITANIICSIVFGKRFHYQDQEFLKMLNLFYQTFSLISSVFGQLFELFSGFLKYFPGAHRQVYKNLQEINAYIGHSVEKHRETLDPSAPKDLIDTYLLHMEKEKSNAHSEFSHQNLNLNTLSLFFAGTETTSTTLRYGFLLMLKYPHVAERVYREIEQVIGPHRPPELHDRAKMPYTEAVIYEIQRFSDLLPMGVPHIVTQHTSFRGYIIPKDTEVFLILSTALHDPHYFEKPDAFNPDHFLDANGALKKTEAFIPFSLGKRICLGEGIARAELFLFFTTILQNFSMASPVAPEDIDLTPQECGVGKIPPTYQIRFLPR
Put plainly: Inhibition of CYP2B6 (unknown origin). It is filed as ADME.

Data set [4] in a line: Volume of distribution in steady state in rat at 0.5 mg/kg, iv. It is filed as ADME, organism-based. The note with it: in vivo, read-out: Vdss.
Data set [5] in a line: Tmax in monkey at 3 mg/kg, po. The note with it: rhesus monkey, in vivo. It is filed as ADME, organism-based, Macaca mulatta.
The nature of data set [6]: Free plasma concentration in rat model of chronic constriction injury-induced neuropathic pain at 5 mg/kg, po BID administered 22 days post surgery and measured on day 8 at 0.5 hrs post-dose. The format is ADME, organism-based. The note with it: in vivo. The essentials: (§1)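 Chronic constriction injury neuropathic pain model in rat; oral dosing at 0.5 or 5 mg/kg BID starting day 22; mechanical allodynia read after 6 and 8 days of dosing; gabapentin 30 mg/kg po BID as positive control. Free plasma levels sampled on day 8, 0.5 h postdose.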

The target in data set [7] is T2, Solute carrier family 22 member 6 (Homo sapiens, UniProt Q4U2R8).
T2 sequence (Q4U2R8 whole entry): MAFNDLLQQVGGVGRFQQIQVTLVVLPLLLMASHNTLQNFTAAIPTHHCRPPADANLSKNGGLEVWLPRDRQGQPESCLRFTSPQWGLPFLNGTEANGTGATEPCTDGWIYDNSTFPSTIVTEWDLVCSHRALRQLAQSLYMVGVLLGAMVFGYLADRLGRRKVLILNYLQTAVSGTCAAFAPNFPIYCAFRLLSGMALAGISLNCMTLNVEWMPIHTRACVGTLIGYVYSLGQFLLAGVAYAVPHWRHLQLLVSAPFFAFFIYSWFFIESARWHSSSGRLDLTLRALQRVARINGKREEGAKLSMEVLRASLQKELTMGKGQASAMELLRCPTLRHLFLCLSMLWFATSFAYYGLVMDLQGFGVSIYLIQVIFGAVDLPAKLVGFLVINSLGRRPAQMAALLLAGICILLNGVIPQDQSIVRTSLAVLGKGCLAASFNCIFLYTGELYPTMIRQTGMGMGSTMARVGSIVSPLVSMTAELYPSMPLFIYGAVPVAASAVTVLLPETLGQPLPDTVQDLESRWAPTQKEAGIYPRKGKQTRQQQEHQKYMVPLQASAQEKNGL
The data set can be described thus: Inhibition of OAT1 (unknown origin).

The nature of data set [8]: Oral bioavailability in monkey at 3 mg/kg. Particulars: rhesus monkey, in vivo. It is filed as ADME, organism-based, Macaca mulatta.
Data set [9] in a line: Oral bioavailability in rat at 3 mg/kg. It is filed as ADME, organism-based. Particulars: in vivo.
Data set [10] has as its target Sodium channel protein type 3 subunit alpha (Homo sapiens, UniProt Q9NY46). Put plainly: Inhibition of Nav1.3 (unknown origin) expressed in HEK293 cells assessed as inhibition of sodium current incubated for 3 to 3.5 mins by electrophysiology assay. It is filed as cell-based. The method in brief: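 HEK293 cells stably expressing NaV1.3, grown in DMEM-F12 with 10% FBS at 37 °C, dissociated at 50–70% confluency; IonWorksHT planar patch clamp at 21–23 °C, amphotericin perforated access; intracellular K-gluconate 100, KCl 40, MgCl2 3.2, EGTA 3, HEPES 5 mM, pH 7.3.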

Data set [11] concerns Rattus norvegicus. The data set can be described thus: Antinociceptive activity in rat model of chronic constriction injury-induced neuropathic pain assessed as inhibition of mechanical allodynia at 0.5 to 5 mg/kg, po BID administered 22 days post surgery and measured after 6 to 8 days. It is filed as functional, organism-based. The essentials: as §1
Data set [12] deals with T3, Amine oxidase [flavin-containing] B (Homo sapiens, UniProt P27338).
T3 sequence (P27338 whole entry): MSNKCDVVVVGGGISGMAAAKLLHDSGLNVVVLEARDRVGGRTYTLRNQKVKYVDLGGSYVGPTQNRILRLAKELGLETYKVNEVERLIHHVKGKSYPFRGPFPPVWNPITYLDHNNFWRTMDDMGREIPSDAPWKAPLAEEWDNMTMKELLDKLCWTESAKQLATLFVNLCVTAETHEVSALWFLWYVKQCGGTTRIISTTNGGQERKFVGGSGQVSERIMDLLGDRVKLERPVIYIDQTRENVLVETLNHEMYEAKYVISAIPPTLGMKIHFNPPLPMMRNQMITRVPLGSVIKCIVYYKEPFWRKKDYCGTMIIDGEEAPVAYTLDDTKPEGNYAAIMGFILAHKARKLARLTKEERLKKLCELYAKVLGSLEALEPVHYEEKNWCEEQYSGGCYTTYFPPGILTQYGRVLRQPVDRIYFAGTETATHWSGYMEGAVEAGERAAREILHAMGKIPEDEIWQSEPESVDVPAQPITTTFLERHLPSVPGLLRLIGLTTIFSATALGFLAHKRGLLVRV
The data set can be described thus: Inhibition of MAO-B (unknown origin). The essentials:
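MAO-B inhibition measured in human liver microsomes, reported as pIC50.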

A short description of data set [13]: Cmax in dog at 3 mg/kg, po. It is filed as ADME, organism-based, Canis lupus familiaris. More on the design: dose 3 mg/kg, route oral. Particulars: in vivo.
Data set [14] can be described thus: Total blood clearance in dog blood at 0.5 mg/kg, iv. It is filed as ADME, organism-based, Canis lupus familiaris.
Data set [15] in a line: Half life in dog at 0.5 mg/kg, iv. It is filed as ADME, organism-based, Canis lupus familiaris. Particulars: in vivo.

Active and inactive are the calls of the source.

Cytochrome P450 2D6, sequence (P10635 whole entry): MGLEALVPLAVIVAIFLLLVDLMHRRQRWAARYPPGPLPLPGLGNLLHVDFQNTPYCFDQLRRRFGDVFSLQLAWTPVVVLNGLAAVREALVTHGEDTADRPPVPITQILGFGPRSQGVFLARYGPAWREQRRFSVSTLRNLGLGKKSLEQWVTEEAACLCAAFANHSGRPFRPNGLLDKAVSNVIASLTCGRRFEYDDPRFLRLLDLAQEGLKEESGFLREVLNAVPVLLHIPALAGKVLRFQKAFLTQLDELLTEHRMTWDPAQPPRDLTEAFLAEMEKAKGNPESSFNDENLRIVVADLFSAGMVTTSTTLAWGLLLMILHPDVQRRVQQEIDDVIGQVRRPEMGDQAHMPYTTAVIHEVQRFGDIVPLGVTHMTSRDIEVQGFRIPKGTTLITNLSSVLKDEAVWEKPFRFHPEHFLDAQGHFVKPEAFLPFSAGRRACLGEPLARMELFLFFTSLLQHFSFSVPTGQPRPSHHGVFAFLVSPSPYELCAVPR
Sodium channel protein type 3 subunit alpha, sequence (Q9NY46 whole entry): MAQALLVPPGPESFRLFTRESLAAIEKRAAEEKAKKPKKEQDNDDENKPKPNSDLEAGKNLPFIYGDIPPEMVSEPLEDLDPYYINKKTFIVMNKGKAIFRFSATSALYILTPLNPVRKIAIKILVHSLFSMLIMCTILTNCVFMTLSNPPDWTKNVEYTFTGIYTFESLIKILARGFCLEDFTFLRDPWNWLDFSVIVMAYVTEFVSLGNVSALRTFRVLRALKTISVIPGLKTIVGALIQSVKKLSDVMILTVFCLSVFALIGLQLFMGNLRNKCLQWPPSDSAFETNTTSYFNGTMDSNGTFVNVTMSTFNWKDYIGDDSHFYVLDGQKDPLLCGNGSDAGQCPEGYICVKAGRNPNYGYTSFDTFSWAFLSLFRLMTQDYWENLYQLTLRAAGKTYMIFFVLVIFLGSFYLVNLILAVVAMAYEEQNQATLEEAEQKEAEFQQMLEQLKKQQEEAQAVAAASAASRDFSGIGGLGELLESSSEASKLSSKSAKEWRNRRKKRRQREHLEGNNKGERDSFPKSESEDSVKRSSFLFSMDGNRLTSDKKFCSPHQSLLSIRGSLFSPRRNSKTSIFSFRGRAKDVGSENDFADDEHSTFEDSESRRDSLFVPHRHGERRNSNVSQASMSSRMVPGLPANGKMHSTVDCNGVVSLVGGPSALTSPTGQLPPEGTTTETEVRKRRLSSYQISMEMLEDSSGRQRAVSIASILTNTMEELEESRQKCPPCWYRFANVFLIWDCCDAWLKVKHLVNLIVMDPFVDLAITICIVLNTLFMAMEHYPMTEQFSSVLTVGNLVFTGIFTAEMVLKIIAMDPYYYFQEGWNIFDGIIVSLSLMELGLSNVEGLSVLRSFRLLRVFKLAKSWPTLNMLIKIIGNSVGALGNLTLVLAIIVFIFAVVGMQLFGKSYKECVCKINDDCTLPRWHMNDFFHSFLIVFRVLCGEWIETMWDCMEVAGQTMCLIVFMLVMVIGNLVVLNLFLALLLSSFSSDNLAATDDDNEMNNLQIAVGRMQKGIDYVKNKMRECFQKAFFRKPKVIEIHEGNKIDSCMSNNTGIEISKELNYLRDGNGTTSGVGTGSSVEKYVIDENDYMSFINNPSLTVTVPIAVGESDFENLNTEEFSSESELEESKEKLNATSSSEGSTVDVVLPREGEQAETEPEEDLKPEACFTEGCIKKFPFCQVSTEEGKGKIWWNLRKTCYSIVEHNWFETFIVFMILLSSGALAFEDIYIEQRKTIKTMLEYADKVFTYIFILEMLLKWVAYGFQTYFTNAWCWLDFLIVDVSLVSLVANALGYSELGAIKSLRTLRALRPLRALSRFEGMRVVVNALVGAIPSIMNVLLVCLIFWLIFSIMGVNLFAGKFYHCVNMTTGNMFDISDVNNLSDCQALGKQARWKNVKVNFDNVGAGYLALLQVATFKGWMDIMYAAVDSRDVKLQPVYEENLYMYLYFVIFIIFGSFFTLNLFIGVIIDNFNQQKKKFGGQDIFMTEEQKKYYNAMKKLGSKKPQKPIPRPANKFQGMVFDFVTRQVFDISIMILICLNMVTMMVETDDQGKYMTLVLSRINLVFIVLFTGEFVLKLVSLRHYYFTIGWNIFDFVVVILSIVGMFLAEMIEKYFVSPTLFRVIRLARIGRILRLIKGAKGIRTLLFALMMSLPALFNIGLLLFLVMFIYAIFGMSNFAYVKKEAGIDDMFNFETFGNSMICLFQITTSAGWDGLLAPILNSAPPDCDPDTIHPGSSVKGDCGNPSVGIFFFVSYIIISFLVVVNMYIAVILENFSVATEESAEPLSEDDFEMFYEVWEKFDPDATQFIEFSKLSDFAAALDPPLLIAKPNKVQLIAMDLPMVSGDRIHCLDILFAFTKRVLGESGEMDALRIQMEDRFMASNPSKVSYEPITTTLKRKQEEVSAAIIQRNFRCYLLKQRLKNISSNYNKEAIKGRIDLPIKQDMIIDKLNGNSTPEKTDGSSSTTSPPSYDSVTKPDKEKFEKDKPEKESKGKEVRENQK

A word on the IC50: it is the midpoint of a concentration-inhibition curve. What is called Tmax is the time at which the peak concentration occurs. By bioavailability is commonly meant the share of a dose that reaches the circulation, judged against a reference dose that is usually intravenous. The Cmax is the peak of the concentration-time curve. Broadly, the clearance is the volume of plasma or blood freed of the substance per unit of time. In general, half-life refers to the time needed for the level to fall by half in the phase considered. Regarding `Cl.NC(=O)[C@@H]1CC[C@H](c2ccc(OCc3ccccc3F)cc2)N1` [RAXATRIGINE HYDROCHLORIDE], the Kp in data set [1] stood at 6.8. Moreover, the IC50 in [2] is over 100 µM; in data set [3], 31 µM; in data set [10], 63.1 µM; in data set [12], 0.00398 µM. The Vd in data set [4] is 2 L/kg. The Tmax in [5] amounted to 2 h. For the same compound, the “Cp(f)” value in [6] stood at 23.4 ng/mL. For the same compound, in data set [7], the “inhibition (INH)” value is recorded as “Not Active”. The figures for the bioavailability in data set [8] and in [9] were 42% and 43%, respectively. Further, in data set [11], the result was Active. Further, in [13], the Cmax was 705 ng/mL. In [14], this compound came in with a clearance of 12 mL/min/kg. In addition, the half-life in data set [15] is 2.2 h.
